We go through 16 compounds from ChEMBL document CHEMBL1125274, “Persistent binding of fatty acyl derivatives of naltrexamine to opioid receptors” (J Med Chem, 1991).

Assay [1] concerns the target T1, Opioid receptor (Mus musculus) (UniProt P42866+P32300+P33534). The assay is described as follows: Binding to mouse brain membranes expressed as percentage of receptor occupancy determined from difference in specific binding of [3H]dihydromorphine obtained after 10 wash procedures. The following applies: Membrane. An outline of the steps: (§1)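 Male mouse brain (minus cerebellum) membranes in pH 7.4 Hepes buffer are exposed to ligand for 30 min at 25 °C, then centrifuged and washed 10 times (resuspended in Hepes, 10 min at 37 °C, recentrifuged). Pellets are labelled with 2 nM final [3H]dihydromorphine for 20 min at 25 °C; 1 µM naltrexone defines nonspecific binding. Occupancy is the loss of specific binding versus a ligand-free control treated identically, counted by scintillation. Mean ± SD of triplicates.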

Assay [2] has as its target T1, Opioid receptor (Mus musculus). The assay is described as follows: Binding to mouse brain membranes expressed as percentage of receptor occupancy determined from difference in specific binding of [3H]dihydromorphine obtained after 3 wash procedures. Particulars: Membrane. In short, it runs like this: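 Mouse forebrain membranes in Hepes buffer, pH 7.4, are incubated with ligand for 30 min at 25 °C, then given 3 wash cycles, each a 10 min resuspension at 37 °C followed by centrifugation. Residual occupancy is measured with 2 nM [3H]dihydromorphine (20 min, 25 °C; nonspecific binding with 1 µM naltrexone) as the drop in specific binding relative to a washed control without ligand. Mean ± SD, triplicate.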

Assay [3] has the same target. The assay is described as follows: Binding to mouse brain membranes expressed as percentage of receptor occupancy determined from difference in specific binding of [3H]dihydromorphine obtained after 5 wash procedures. The following applies: Membrane. In short, it runs like this: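 Ligand pretreatment of male mouse brain membranes runs 30 min at 25 °C, followed by 5 washes in Hepes buffer pH 7.4 (10 min at 37 °C each, then recentrifuged). Specific binding of 2 nM [3H]dihydromorphine (20 min at 25 °C, minus binding with 1 µM naltrexone) is compared with an identically washed ligand-free control to give percent occupancy. Triplicate, mean ± SD.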

For assay [4] the target is unchanged. The assay is described as follows: Binding to mouse brain membranes expressed as percentage of receptor occupancy determined from difference in specific binding of [3H]dihydromorphine obtained prewashed. Particulars: Membrane. In short, it runs like this:
(§2)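 Applies to membranes washed before ligand exposure. Mouse brain membranes in Hepes buffer pH 7.4 are incubated with ligand for 30 min at 25 °C. Occupancy is taken from the reduction in specific binding of [3H]dihydromorphine (2 nM final, 20 min at 25 °C; nonspecific binding with 1 µM naltrexone) versus a ligand-free control. Mean ± SD of triplicates.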

For assay [5] the target is unchanged. The assay is described as follows: (§3) Inhibition of [3H]dihydromorphine binding to mouse brain membranes as percentage of Opioid receptor occupancy.
For assay [6] the target is unchanged. Described as §3. The source holds these as a separate data set.
Assay [7] shares this target. The experiment in a line: Binding to mouse brain membranes expressed as percentage of Opioid receptors occupancy determined from difference in specific binding of [3H]dihydromorphine obtained after 10 wash procedures. Particulars: Membrane. In short, it runs like this: as §1
The target is the same in assay [8]. The assay is described as follows: Binding to mouse brain membranes expressed as percentage of Opioid receptors occupancy determined from difference in specific binding of [3H]dihydromorphine obtained prewashed. Particulars: Membrane. In short, it runs like this:
as §2

T1 sequence (P32300 whole entry, looked up): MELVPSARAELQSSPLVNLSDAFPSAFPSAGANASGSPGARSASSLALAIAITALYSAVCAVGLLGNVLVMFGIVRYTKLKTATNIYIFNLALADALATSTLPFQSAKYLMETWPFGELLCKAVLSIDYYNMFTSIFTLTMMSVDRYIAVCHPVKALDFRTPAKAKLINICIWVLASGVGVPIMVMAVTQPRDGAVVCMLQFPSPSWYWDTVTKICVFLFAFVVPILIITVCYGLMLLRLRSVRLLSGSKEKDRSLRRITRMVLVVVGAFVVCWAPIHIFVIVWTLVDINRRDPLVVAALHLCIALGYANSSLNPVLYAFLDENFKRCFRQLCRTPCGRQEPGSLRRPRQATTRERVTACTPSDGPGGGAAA
T1 sequence (P33534 whole entry, looked up): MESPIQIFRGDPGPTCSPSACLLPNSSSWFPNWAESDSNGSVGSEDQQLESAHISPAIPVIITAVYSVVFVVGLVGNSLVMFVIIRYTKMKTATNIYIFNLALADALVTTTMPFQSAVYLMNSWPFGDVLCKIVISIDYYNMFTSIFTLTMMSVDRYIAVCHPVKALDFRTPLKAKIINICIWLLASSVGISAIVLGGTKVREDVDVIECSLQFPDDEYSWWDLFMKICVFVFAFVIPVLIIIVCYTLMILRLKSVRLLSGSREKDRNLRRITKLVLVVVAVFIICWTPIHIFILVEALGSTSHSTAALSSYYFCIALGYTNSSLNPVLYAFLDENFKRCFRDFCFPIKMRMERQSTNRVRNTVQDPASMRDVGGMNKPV
T1 sequence (P42866 whole entry, looked up): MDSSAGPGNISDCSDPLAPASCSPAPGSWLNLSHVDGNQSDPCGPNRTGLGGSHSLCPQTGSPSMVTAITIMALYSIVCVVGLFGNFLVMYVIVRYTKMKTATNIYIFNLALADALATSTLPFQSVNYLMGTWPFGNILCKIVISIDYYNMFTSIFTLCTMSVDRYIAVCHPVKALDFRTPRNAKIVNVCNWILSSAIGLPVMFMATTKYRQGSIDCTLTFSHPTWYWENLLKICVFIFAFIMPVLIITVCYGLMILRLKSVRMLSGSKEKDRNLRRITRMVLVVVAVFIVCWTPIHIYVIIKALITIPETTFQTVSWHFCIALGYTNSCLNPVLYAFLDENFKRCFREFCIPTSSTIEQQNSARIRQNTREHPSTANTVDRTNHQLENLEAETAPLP

As for `CCCCCCCCCCCCCCCC(=O)N[C@H]1CC[C@@]2(O)[C@H]3Cc4ccc(O)c5c4[C@@]2(CCN3CC2CC2)[C@H]1O5`, the Receptor occupancy in assay [1] stood at 3%; in assay [2] it was 85%; in assay [3], 35%; in assay [4] it was 24%.
Take `CC(=O)N[C@H]1CC[C@@]2(O)[C@H]3Cc4ccc(O)c5c4[C@@]2(CCN3CC2CC2)[C@H]1O5`: in assay [2], the Receptor occupancy is 2%.
With `CCCCCCCCCCCCCCCCCC(=O)NN[C@@H]1CC[C@@]2(O)[C@H]3Cc4ccc(O)c5c4[C@@]2(CCN3CC2CC2)[C@H]1O5`, the Receptor occupancy in assay [5] stood at 38%; in assay [6] it was 4%.
On to `CC/C=C/C/C=C/C/C=C/CCCCCCCC(=O)N[C@H]1CC[C@@]2(O)[C@H]3Cc4ccc(O)c5c4[C@@]2(CCN3CC2CC2)[C@H]1O5`, for which the Receptor occupancy in assay [7] was 84%; in assay [5] it was 94%; in assay [6], 89%; in assay [8] it was 69%.
Turning to `CCCCC/C=C/C/C=C/CCCCCCCC(=O)N[C@@H]1CC[C@@]2(O)[C@H]3Cc4ccc(O)c5c4[C@@]2(CCN3CC2CC2)[C@H]1O5`, the Receptor occupancy is 53% in assay [7], 94% in assay [5], 96% in assay [6] and 84% in assay [8].
Consider `CCCCCCCCCCCCCCCCCC(=O)N[C@@H]1CC[C@@]2(O)[C@H]3Cc4ccc(O)c5c4[C@@]2(CCN3CC2CC2)[C@H]1O5`, for which the Receptor occupancy in assay [7] came out at 2%; in assay [5], 89%; in assay [6], 48%; in assay [8], 34%.
Consider `CCCCCCCCCCCCCCCC(=O)NN[C@@H]1CC[C@@]2(O)[C@H]3Cc4ccc(O)c5c4[C@@]2(CCN3CC2CC2)[C@H]1O5`, for which the Receptor occupancy in assay [5] worked out at 33%; in assay [6], 2%.
On to `CC/C=C/C/C=C/C/C=C/CCCCCCCC(=O)NN[C@@H]1CC[C@@]2(O)[C@H]3Cc4ccc(O)c5c4[C@@]2(CCN3CC2CC2)[C@H]1O5`, for which the Receptor occupancy in assay [7] was determined as 38%; in assay [5], 93%; in assay [6] it was 46%.
With `CC(=O)N[C@@H]1CC[C@@]2(O)[C@H]3Cc4ccc(O)c5c4[C@@]2(CCN3CC2CC2)[C@H]1O5`, the Receptor occupancy in assay [2] was determined as 4%.
Take `CCCCC/C=C/C/C=C/CCCCCCCC(=O)N[C@H]1CC[C@@]2(O)[C@H]3Cc4ccc(O)c5c4[C@@]2(CCN3CC2CC2)[C@H]1O5`: the Receptor occupancy in assay [7] turned out to be 46%; in assay [5] it was 93%; in assay [6] it was 93%; in assay [8], 73%.
`Oc1ccc2c3c1O[C@H]1/C(=N\N=C4/CC[C@@]5(O)[C@H]6Cc7ccc(O)c8c7[C@@]5(CCN6CC5CC5)[C@H]4O8)CC[C@@]4(O)[C@@H](C2)N(CC2CC2)CC[C@]314`: the results for the Receptor occupancy in assay [1], in assay [2] and in assay [3] were 2%, 35% and -1%, respectively.
For the compound `CC/C=C/C/C=C/C/C=C/CCCCCCCC(=O)N[C@@H]1CC[C@@]2(O)[C@H]3Cc4ccc(O)c5c4[C@@]2(CCN3CC2CC2)[C@H]1O5`, the Receptor occupancy in assay [7] was determined as 86%; in assay [5], 92%; in assay [6], 95%; in assay [8], 85%.
For `CCCCCCCCCCCCCCCCCC(=O)N[C@H]1CC[C@@]2(O)[C@H]3Cc4ccc(O)c5c4[C@@]2(CCN3CC2CC2)[C@H]1O5`, the Receptor occupancy in assay [7] was found to be 6%; in assay [5] it was 77%; in assay [6], 42%; in assay [8], 18%.
The like results for `CCCCCCCC/C=C/CCCCCCCC(=O)N[C@@H]1CC[C@@]2(O)[C@H]3Cc4ccc(O)c5c4[C@@]2(CCN3CC2CC2)[C@H]1O5` were, in that order, 32%, 95%, 93% and 64%.
Regarding `CCCCCCCCCCCCCCCC(=O)N[C@@H]1CC[C@@]2(O)[C@H]3Cc4ccc(O)c5c4[C@@]2(CCN3CC2CC2)[C@H]1O5`, the Receptor occupancy is 2% in assay [7], 93% in assay [5], 58% in assay [6] and 38% in assay [8].
For the compound `CCCCCCCC/C=C/CCCCCCCC(=O)N[C@H]1CC[C@@]2(O)[C@H]3Cc4ccc(O)c5c4[C@@]2(CCN3CC2CC2)[C@H]1O5`, the Receptor occupancy in assay [7] stood at 21%; in assay [5], 98%; in assay [6], 54%; in assay [8], 42%.
